Assay results taken from ChEMBL document CHEMBL1125712 (J Med Chem, 1991).
Activity calls are given as the source filed them. The rule behind the calls is not given here.

What was measured:
[1] = molecular target: Aldo-keto reductase family 1 member B1 (Homo sapiens, UniProt P15121); assay: Inhibition of aldose reductase (aldo-keto reductase, AKR1B1) isolated from human placenta.
[2] = tested on: aldose reductase (Rattus norvegicus); assay: In vivo inhibition of sorbitol accumulation in the rat following 10 mg/kg p.o. administration.; details: at 10 mg/kg
Rattus norvegicus [3] = organism: Rattus norvegicus; assay: animal or person; type: functional
[4] = tested on: aldose reductase (Rattus norvegicus); assay: In vivo inhibition of sorbitol accumulation in the rat following 10 mg/kg p.o. administration; Not significant.; details: at 10 mg/kg
Rattus norvegicus [5] = organism: Rattus norvegicus; details: at 25 mg/kg
Rattus norvegicus [6] = assay: Compound was evaluated for the ED50(acute) in male Sprague-Dawley rats(n=4) treated with streptozotocin (85 mg/kg intravenously).; type: functional; details: oral
In short: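 Streptozotocin-diabetic rats (85 mg/kg iv) dosed by oral gavage, aqueous suspension or solution, at 4, 7 and 24 h. Killed at 27 h. […] ED50 from log linear regression.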

[7] = Partition coefficient (logP); type: physicochemical; details: octanol/water
[8] = Compound was evaluated for the apparent pKa (dioxane/water) in the ratio 1:1; type: physicochemical; details: dioxane/water 1:1
[9] = Compound was evaluated for the apparent pKa (dioxane/water) the ratio 2:1; type: physicochemical; details: dioxane/water 2:1
Rattus norvegicus [10] = assay: Compound was evaluated for the ED50(chronic) in male Sprague-Dawley rats(n=5) treated with streptozotocin (85 mg/kg intravenously).; details: oral

IC50 [1] [nM] | Structure (SMILES) | other results
5700 | O=C(O)Cc1nn(Cc2cccc(-c3nc4ccccc4s3)c2)c(=O)c2ccccc12 | –
70 | O=C(O)Cc1nn(Cc2nc3ccc(C(F)(F)F)cc3s2)c(=O)c2ccccc12 | inhibition [2]: 65%
10 | O=C(O)Cc1nn(Cc2nc3c(F)c(F)ccc3s2)c(=O)c2ccccc12 | inhibition [2]: 82%
4200 | COc1ccc2nc(Cn3nc(CC(=O)O)c4ccccc4c3=O)sc2c1 | –
87 | O=C(O)Cc1nn(Cc2nc3cc(O)cc(O)c3s2)c(=O)c2ccccc12 | –
10 | O=C(O)Cc1nn(Cc2nc3cccnc3s2)c(=O)c2ccccc12 | inhibition in vivo at 25 mg/kg (Rattus norvegicus [3]; dose 25 mg/kg, route oral): 83%
81 | O=C(O)Cc1nn(CSc2nc3ccccc3s2)c(=O)c2ccccc12 | –
110 | O=C(O)Cc1nn(Cc2nc3cc(Cl)c(F)cc3s2)c(=O)c2ccccc12 | –
18 | O=C(O)Cc1nn(Cc2nc3ccccc3s2)c(=O)c2ccc(C(F)(F)F)cc12 | inhibition [4]: inactive
> 1000 | O=C(O)Cc1nn(Cc2ccc(-c3nc4ccccc4s3)cc2)c(=O)c2ccccc12 | –
1400 | O=C(O)Cc1nn(Cc2nc3cc(C(F)(F)F)cc(C(F)(F)F)c3s2)c(=O)c2ccccc12 | inhibition [4]: inactive
110 | CC(C)c1ccc2c(=O)n(Cc3nc4ccccc4s3)nc(CC(=O)O)c2c1 | –
27 | Cc1ccc2c(=O)n(Cc3nc4ccccc4s3)nc(CC(=O)O)c2c1 | –
300 | O=C(O)Cc1nn(Cc2nc3c(ccc4ccccc43)s2)c(=O)c2ccc(Cl)cc12 [listing 1 of 2 here] | –
28 | COc1ccc2c(=O)n(Cc3nc4ccccc4s3)nc(CC(=O)O)c2c1 | –
100 | COc1cccc2sc(Cn3nc(CC(=O)O)c4ccccc4c3=O)nc12 | inhibition (Rattus norvegicus [5]): inactive
100 | O=C(O)Cc1nn(Cc2nc3c(O)cccc3s2)c(=O)c2ccccc12 | inhibition (Rattus norvegicus [5]): inactive
7.1 | O=C(O)Cc1nn(Cc2nc3cc(Cl)ccc3s2)c(=O)c2ccccc12 | inhibition [2]: 73%
68 | O=C(O)Cc1nn(Cc2nc3cc(F)c(F)cc3s2)c(=O)c2ccccc12 | inhibition in vivo at 25 mg/kg (Rattus norvegicus [3]; dose 25 mg/kg, route oral): 75%
660 | COc1cc(C(F)(F)F)c2sc(Cn3nc(CC(=O)O)c4ccccc4c3=O)nc2c1 | –
5500 | CN1C(C(=O)Nc2nc3ccccc3s2)=C(O)c2ccccc2S1(=O)=O | –

IC50 [1] [nM] | Structure (SMILES) | other results
19 | O=C(O)Cc1nn(Cc2nc3ccccc3s2)c(=O)c2ccccc12 | inhibition in vivo at 25 mg/kg (Rattus norvegicus [3]; dose 25 mg/kg, route oral): 67%; ED50 (Rattus norvegicus [6]): 18.5 mg/kg
2300 | COc1cc2nc(Cn3nc(CC(=O)O)c4ccccc4c3=O)sc2cc1F | inhibition (Rattus norvegicus [5]): inactive
33 | O=C(O)Cc1nn(Cc2nc3ccccc3s2)c(=O)c2cc([N+](=O)[O-])ccc12 | –
43 | CC(c1nc2ccccc2s1)n1nc(CC(=O)O)c2ccccc2c1=O (configuration not stated) | inhibition in vivo at 25 mg/kg (Rattus norvegicus [3]; dose 25 mg/kg, route oral): 50%
41 | O=C(O)Cc1nn(Cc2nc3cc(O)ccc3s2)c(=O)c2ccccc12 | –
26 | Cc1ccc2sc(Cn3nc(CC(=O)O)c4ccccc4c3=O)nc2c1 | inhibition (Rattus norvegicus [5]): inactive
6.2 | O=C(O)Cc1nn(Cc2nc3cc(F)cc(Cl)c3s2)c(=O)c2ccccc12 | inhibition [2]: 58%
26 | CC(c1nc2cc(Cl)ccc2s1)n1nc(CC(=O)O)c2ccccc2c1=O (configuration not stated) | inhibition [2]: 53%
12 | O=C(O)Cc1nn(Cc2nc3ccccc3s2)c(=O)c2cc(C(F)(F)F)ccc12 | inhibition [4]: inactive
37 | O=C1NC(=O)C2(CN(Cc3nc4ccccc4s3)c3ccc(Cl)cc32)N1 (configuration not stated) | –
26 | O=C(O)Cc1nn(Cc2nc3ccc(Br)cc3s2)c(=O)c2ccccc12 | –
21 | O=C(O)Cc1nn(Cc2ccc(Br)cc2F)c(=O)c2ccccc12 [PONALRESTAT] | –
100 | O=C(O)Cc1nn(Cc2nc3c(Cl)c(Cl)ccc3s2)c(=O)c2ccccc12 | –
2 | O=C(O)Cc1nn(Cc2nc3c(F)cccc3s2)c(=O)c2ccccc12 | inhibition [4]: inactive
10 | O=C(O)Cc1nn(Cc2nc3cccc(C(F)(F)F)c3s2)c(=O)c2ccccc12 | inhibition [2]: 80%
320 | Cc1ccc2nc(Cn3nc(CC(=O)O)c4ccccc4c3=O)sc2c1F | –
170 | O=C(O)Cc1nn(Cc2nc3c(Cl)cc(Cl)cc3s2)c(=O)c2ccccc12 | –
3200 | CC(C)c1ccc2nc(Cn3nc(CC(=O)O)c4ccccc4c3=O)sc2c1 | –
4300 | C[S+]([O-])c1ccc2sc(Cn3nc(CC(=O)O)c4ccccc4c3=O)nc2c1 (configuration not stated) | –
140 | O=C1NC(=O)C2(CN(Cc3ccc(F)cc3)c3ccc(F)cc32)N1 (configuration not stated) | –
30 | O=C(O)Cc1nn(Cc2nc3ccccc3s2)c(=O)c2c(F)cccc12 | –

IC50 [1] [nM] | Structure (SMILES) | other results
37 | CC(c1nc2cc(C(F)(F)F)ccc2s1)n1nc(CC(=O)O)c2ccccc2c1=O (configuration not stated) | –
5 | O=C(O)Cc1nn(Cc2nc3cc(Cl)cc(F)c3s2)c(=O)c2ccccc12 | inhibition [2]: 63%
> 1000 | O=C(O)Cc1nn(-c2nc3ccccc3s2)c(=O)c2ccccc12 | –
420 | Cc1cccc2c(CC(=O)O)nn(Cc3nc4ccccc4s3)c(=O)c12 | inhibition [4]: inactive
46 | O=C(O)Cc1nn(Cc2nc3ccccc3s2)c(=O)c2ccc([N+](=O)[O-])cc12 | inhibition [4]: inactive
510 | O=C(O)Cc1nn(Cc2nc3c(ccc4ccccc43)s2)c(=O)c2ccccc12 | inhibition (Rattus norvegicus [5]): inactive
1800 | O=C(O)Cc1nn(Cc2nc3ccc(Br)cc3s2)c(=O)c2cc(Cl)c(Cl)cc12 | –
60 | CSc1ccc2sc(Cn3nc(CC(=O)O)c4ccccc4c3=O)nc2c1 | –
1000 | O=C(O)Cc1nn(Cc2nc3ccc(O)cc3s2)c(=O)c2ccccc12 | –
120 | O=C(O)Cc1nn(Cc2nc3cc(C(F)(F)F)c(O)cc3s2)c(=O)c2ccccc12 | inhibition (Rattus norvegicus [5]): inactive
– | O=C(O)c1nnc(O)c2ccccc12 | logP [7]: 2.42; pKa [8]: 5.49; pKa [9]: 6.35
10 | O=C(O)Cc1nn(Cc2nc3ccccc3s2)c(=O)c2cc(Cl)c(Cl)cc12 | –
20 | O=C(O)Cc1nn(Cc2nc3c(Cl)ccc(Cl)c3s2)c(=O)c2ccccc12 | inhibition in vivo at 25 mg/kg (Rattus norvegicus [3]; dose 25 mg/kg, route oral): 65%
230 | COc1ccc2sc(Cn3nc(CC(=O)O)c4ccccc4c3=O)nc2c1 | inhibition (Rattus norvegicus [5]): inactive
700 | COc1cc(OC)c2sc(Cn3nc(CC(=O)O)c4ccccc4c3=O)nc2c1 | –
15 | O=C(O)Cc1nn(Cc2nc3ccccc3s2)c(=O)c2cc(Cl)ccc12 | –
4300 | COc1cc2sc(Cn3nc(CC(=O)O)c4ccccc4c3=O)nc2cc1C(F)(F)F | –
5 | O=C(O)Cc1nn(Cc2nc3c(F)ccc(F)c3s2)c(=O)c2ccccc12 | inhibition [2]: 73%
94 | O=C(O)Cc1nn(Cc2nc3cc(C(F)(F)F)cc(Cl)c3s2)c(=O)c2ccccc12 | inhibition [2]: 26%
76 | O=C(O)Cc1nn(Cc2nc3ccc(Cl)cc3s2)c(=O)c2ccccc12 | inhibition in vivo at 25 mg/kg (Rattus norvegicus [3]; dose 25 mg/kg, route oral): 61%
460 | O=C(O)Cc1nn(CCc2nc3cc(C(F)(F)F)ccc3s2)c(=O)c2ccccc12 | –

IC50 [1] [nM] | Structure (SMILES) | other results
690 | O=C(O)Cc1nn(Cc2nc3ccccc3s2)c(=O)c2cc(Br)ccc12 | inhibition [2]: 42%
42 | Cc1cccc2c(CC(=O)O)nn(Cc3nc4c(ccc5ccccc54)s3)c(=O)c12 | inhibition [4]: inactive
4 | O=C(O)Cc1nn(Cc2nc3cc(Cl)cc(Cl)c3s2)c(=O)c2ccccc12 | ED50 (Rattus norvegicus [6]): 3.5 mg/kg; inhibition [2]: 73%; ED50 (Rattus norvegicus [10]): 2.8 mg/kg
34 | O=C(O)Cc1nn(Cc2nc3ccccc3s2)c(=O)c2ccc(Cl)cc12 | –
15 | O=C(O)Cc1nn(Cc2nc3cccc(Br)c3s2)c(=O)c2ccccc12 | inhibition [2]: 71%
3.5 | O=C(O)Cc1nn(Cc2nc3c(Cl)cccc3s2)c(=O)c2ccccc12 | inhibition [2]: 63%
1700 | CS(=O)(=O)c1ccc2sc(Cn3nc(CC(=O)O)c4ccccc4c3=O)nc2c1 | inhibition [4]: inactive
320 | Cc1ccc2nc(Cn3nc(CC(=O)O)c4ccccc4c3=O)sc2c1 | inhibition (Rattus norvegicus [5]): inactive
100 | O=C(O)Cc1nn(Cc2nc3cc(F)cc(C(F)(F)F)c3s2)c(=O)c2ccccc12 | inhibition [4]: inactive
26 | COc1ccc2c(CC(=O)O)nn(Cc3nc4ccccc4s3)c(=O)c2c1 | inhibition [4]: inactive
25 | O=C(O)Cc1nn(Cc2nc3c(C(F)(F)F)cccc3s2)c(=O)c2ccccc12 | inhibition [2]: 61%
1 | O=C(O)Cc1nn(Cc2nc3cccc(Cl)c3s2)c(=O)c2ccccc12 | inhibition [2]: 52%
420 | O=C(O)Cc1nn(Cc2nc3cc(Cl)c(Cl)cc3s2)c(=O)c2ccccc12 | inhibition in vivo at 25 mg/kg (Rattus norvegicus [3]; dose 25 mg/kg, route oral): 34%
12 | O=C(O)Cc1nn(Cc2nc3ccccc3s2)c(=O)c2ccc(Br)cc12 | –
620 | O=C(O)Cc1nn(Cc2nc3cc(Cl)cc(C(F)(F)F)c3s2)c(=O)c2ccccc12 | –
350 | O=C(O)Cc1nn(Cc2nc3c(ccc4ccccc43)s2)c(=O)c2ccc(Cl)cc12 [listing 2 of 2 here] | –
17 | O=C(O)Cc1nn(Cc2nc3cc(C(F)(F)F)cc(F)c3s2)c(=O)c2ccccc12 | –
5.9 | Cc1cc(C)c2sc(Cn3nc(CC(=O)O)c4ccccc4c3=O)nc2c1 | inhibition in vivo at 25 mg/kg (Rattus norvegicus [3]; po): 39%
